{"source": "ChEMBL document CHEMBL4392827", "about": "“Tryptamine derivatives disarm colistin resistance in polymyxin-resistant gram-negative bacteria” (Bioorg Med Chem, 2019)", "key": {"[1]": {"test": "Hemolytic activity in sheep erythrocytes assessed as hemolysis at 100 uM incubated for 1 hr under shaking condition by UV-spectrophotometry", "type": "ADME, cell-based, Ovis aries, Erythrocyte", "details": "read-out: Activity", "summary_of_the_method": "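Washed sheep erythrocytes (defibrinated blood spun, resuspended in PBS three times) diluted 10-fold in PBS containing compound from DMSO stock. DMSO negative control (0% lysis), 1% Triton X100 positive control (100% lysis). 1 h at 37°C with shaking, then spun 10 min at 10,000 rpm and supernatant diluted 1:40 in distilled water.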"}, "[2]": {"system": "Acinetobacter baumannii", "test": "Potentiation of colistin-induced antimicrobial activity against colistin-resistant Acinetobacter baumannii isolate 3942 assessed as fold reduction in colistin MIC at 5 uM after 18 hrs by broth microdilution assay", "type": "functional", "summary_of_the_method": "(§1)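 CLSI-adapted broth microdilution. Bacteria were grown 4–6 h in cation-adjusted Mueller-Hinton broth and subcultured to 5 ×10^5 CFU/mL. The subculture was dosed with adjuvant from DMSO stock at a constant final concentration, then colistin was added and serially diluted across wells. Plates were incubated stationary at 37°C for 18 h and the MIC recorded. Fold reduction is relative to the colistin MIC without adjuvant.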"}, "[3]": {"system": "Klebsiella pneumoniae", "test": "Potentiation of colistin-induced antimicrobial activity against Klebsiella pneumoniae ATCC BAA-2146 expressing NDM1 gene assessed as fold reduction in colistin MIC at 60 uM after 18 hrs by broth microdilution assay", "type": "functional", "summary_of_the_method": "(§2)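 Bacteria grown 4–6 h in cation-adjusted Mueller-Hinton broth and diluted to 5 ×10^5 CFU/mL. Adjuvant from DMSO stock held at fixed 60 μM while colistin is twofold serially diluted in the same adjuvant-dosed broth. Plates sealed and kept stationary at 37°C for 18 h. Colistin MIC read and fold reduction taken relative to colistin alone.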"}, "[4]": {"system": "Acinetobacter baumannii", "test": "Toxicity in Acinetobacter baumannii 4106 after 18 hrs by broth microdilution assay", "type": "organism-based", "details": "in vitro", "summary_of_the_method": "(§3)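 Single-agent MIC per CLSI broth microdilution. Cells from a 4–6 h culture in cation-adjusted Mueller-Hinton broth adjusted to 5 ×10^5 CFU/mL. Compound (DMSO stock) added to 200 μM top concentration and twofold serially diluted six times, with an untreated control row. Plates sealed and incubated stationary at 37°C for 18 h before MIC read.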"}, "[5]": {"system": "Klebsiella pneumoniae", "test": "Potentiation of colistin-induced antimicrobial activity against colistin-resistant Klebsiella pneumoniae isolate C3 assessed as fold reduction in colistin MIC at 60 uM after 18 hrs by broth microdilution assay", "type": "functional", "summary_of_the_method": "(§4)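 Checkerboard-style resensitization following adapted CLSI broth microdilution. Bacteria were grown 4–6 h in CAMHB and subcultured to 5×10^5 CFU/mL. Adjuvant was added from DMSO stock and held constant while colistin was serially diluted in the dosed subculture. Plates were incubated stationary at 37°C for 18 h, then MICs were read. Fold reduction was taken relative to the colistin MIC without adjuvant.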"}, "[6]": {"system": "Klebsiella pneumoniae", "test": "Potentiation of colistin-induced antimicrobial activity against colistin-resistant Klebsiella pneumoniae isolate C3 assessed as fold reduction in colistin MIC at 20 uM after 18 hrs by broth microdilution assay", "type": "functional", "summary_of_the_method": "as §1"}, "[7]": {"system": "Acinetobacter baumannii", "test": "Potentiation of colistin-induced antimicrobial activity against colistin-resistant Acinetobacter baumannii isolate 3942 assessed as fold reduction in colistin MIC at 60 uM after 18 hrs by broth microdilution assay", "type": "functional", "summary_of_the_method": "as §4"}, "[8]": {"system": "Acinetobacter baumannii", "test": "Toxicity in Acinetobacter baumannii ATCC 17978 expressing mcr1 gene after 18 hrs by broth microdilution assay", "type": "organism-based", "summary_of_the_method": "as §3"}, "[9]": {"system": "Acinetobacter baumannii", "test": "Induction of membrane permeabilization in colistin-resistant Acinetobacter baumannii isolate 3942 at 60 uM measured after 1 hr by SYTO-9/propidium iodide staining based fluorescence assay relative to control", "type": "functional", "summary_of_the_method": "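Cells were grown overnight in CAMHB at 37°C, diluted 1:10 and grown 4 h more to an OD600 of ~0.3. They were pelleted, washed with sterile water and resuspended at 1/10 volume in water containing compound. After 1 h at 37°C with shaking, cells were washed and stained with SYTO-9/propidium iodide (1:1, 3 μL/mL) for 15 min at RT. Emission was read at 530 and 645 nm (excitation 485 nm), and the green/red ratio was expressed as % of the untreated control.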"}, "[10]": {"system": "Klebsiella pneumoniae", "test": "Potentiation of colistin-induced antimicrobial activity against colistin-resistant Klebsiella pneumoniae isolate C3 assessed as fold reduction in colistin MIC at 40 uM after 18 hrs by broth microdilution assay", "type": "functional", "summary_of_the_method": "as §1"}, "[11]": {"system": "Klebsiella pneumoniae", "test": "Toxicity in Klebsiella pneumoniae B9 after 18 hrs by broth microdilution assay", "type": "organism-based", "summary_of_the_method": "as §3"}, "[12]": {"system": "Escherichia coli", "test": "Toxicity in Escherichia coli ATCC 25922 after 18 hrs by broth microdilution assay", "type": "organism-based", "details": "in vitro", "summary_of_the_method": "as §3"}, "[13]": {"system": "Klebsiella pneumoniae", "test": "Potentiation of colistin-induced antimicrobial activity against colistin-resistant Klebsiella pneumoniae B9 assessed as fold reduction in colistin MIC at 60 uM after 18 hrs by broth microdilution assay", "type": "functional", "summary_of_the_method": "as §4"}, "[14]": {"system": "Acinetobacter baumannii", "test": "Potentiation of colistin-induced antimicrobial activity against colistin-resistant Acinetobacter baumannii 4106 assessed as fold reduction in colistin MIC at 60 uM after 18 hrs by broth microdilution assay", "type": "functional", "summary_of_the_method": "as §4"}, "[15]": {"system": "Acinetobacter baumannii", "test": "Potentiation of colistin-induced antimicrobial activity against colistin-sensitive Acinetobacter baumannii 5075 assessed as fold reduction in colistin MIC at 60 uM after 18 hrs by broth microdilution assay", "type": "functional", "summary_of_the_method": "as §2"}, "[16]": {"system": "Acinetobacter baumannii", "test": "Potentiation of colistin-induced antimicrobial activity against colistin-resistant Acinetobacter baumannii isolate 3942 assessed as fold reduction in colistin MIC at 30 uM incubated for 2 to 24 hrs under shaking condition in presence of 0.001% triton X-100 by broth microdilution assay", "type": "functional"}, "[17]": {"system": "Klebsiella pneumoniae", "test": "Potentiation of colistin-induced antimicrobial activity against colistin-resistant Klebsiella pneumoniae isolate C3 after 18 hrs by broth microdilution assay", "type": "functional, organism-based", "summary_of_the_method": "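Colistin MIC was determined by adapted CLSI broth microdilution in CAMHB (5×10^5 CFU/mL inoculum), with adjuvant held at fixed levels of 5, 10, 15, 20, 30, 40, 50 or 60 μM. Adjuvant was dosed from DMSO stock while colistin was serially diluted. Plates were incubated stationary at 37°C for 18 h. Fold reduction was taken versus colistin alone.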"}}, "data": [{"smiles": "O=C(NCc1c[nH]c2ccccc12)c1cc(Br)c(Br)[nH]1", "values": [{"measurement": "hemolysis at 1 h, 100 µM", "setting": "[1]", "result": "< 1", "unit": "%"}, {"measurement": "fold change (FC)", "setting": "[2]", "result": 0}, {"measurement": "fold change (FC)", "setting": "[3]", "result": 0}, {"measurement": "MIC", "setting": "[4]", "result": "> 200", "unit": "µM"}, {"measurement": "fold change (FC)", "setting": "[5]", "result": 2048}, {"measurement": "fold change (FC)", "setting": "[6]", "result": 128}, {"measurement": "fold change (FC)", "setting": "[7]", "result": 2048}, {"measurement": "MIC", "setting": "[8]", "result": "> 200", "unit": "µM"}, {"measurement": "fold change (FC)", "setting": "[9]", "result": 1.9}, {"measurement": "fold change (FC)", "setting": "[10]", "result": 256}, {"measurement": "MIC", "setting": "[11]", "result": "> 200", "unit": "µM"}, {"measurement": "MIC", "setting": "[12]", "result": "> 200", "unit": "µM"}, {"measurement": "fold change (FC)", "setting": "[13]", "result": 2048}, {"measurement": "fold change (FC)", "setting": "[14]", "result": 2048}, {"measurement": "fold change (FC)", "setting": "[15]", "result": 4}, {"measurement": "fold change (FC)", "setting": "[16]", "result": 128}, {"measurement": "Activity", "setting": "[17]", "result": "Dose-dependent effect"}]}]}
